Measurements published in ChEMBL document CHEMBL1154352, “Toll-like receptor 7 selective synthetic oligoribonucleotide agonists: synthesis and structure-activity relationship studies” (J Med Chem, 2009).
Activity calls are given as the source filed them. The calls are words filed in the database; no cut-off is given here.

Legend:
PBMC [1] = assay: Immunomodulatory activity in human PBMC assessed as induction of IL12 at 100 ug/ml after 24 hrs; assay type: functional, cell-based
Method in brief: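 Human PBMCs plated at 5 × 10^6 cells/mL; compounds dissolved in PBS added at various concentrations, 37 °C for 24 h. Supernatant cytokines/chemokines quantified with human Luminex multiplex kit.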

[2] = Metabolic stability in human serum assessed as full length product remaining after 10 mins by HPLC; assay type: ADME, cell-free; settings: read-out: Stability
Method in brief: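 About 0.5 A260 units compound in 1% human serum in PBS, 37 °C; aliquot taken at 10 min, analysed by anion-exchange HPLC for percent intact full-length product.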

[3] = biological target: Toll-like receptor 3 (Homo sapiens) (UniProt O15455); assay: Activation of human TLR3 expressed in HEK293 assessed as induction of NF-kappaB activity reporter gene assay; assay type: cell-based
[4] = biological target: T1, Toll-like receptor 8 (Homo sapiens) (UniProt Q9NR97); assay: Activation of human TLR8 expressed in HEK293XL assessed as fold induction of NF-kappaB activity at 50 ug/ml after 18 hrs by reporter gene assay relative to control
T1 sequence (whole entry): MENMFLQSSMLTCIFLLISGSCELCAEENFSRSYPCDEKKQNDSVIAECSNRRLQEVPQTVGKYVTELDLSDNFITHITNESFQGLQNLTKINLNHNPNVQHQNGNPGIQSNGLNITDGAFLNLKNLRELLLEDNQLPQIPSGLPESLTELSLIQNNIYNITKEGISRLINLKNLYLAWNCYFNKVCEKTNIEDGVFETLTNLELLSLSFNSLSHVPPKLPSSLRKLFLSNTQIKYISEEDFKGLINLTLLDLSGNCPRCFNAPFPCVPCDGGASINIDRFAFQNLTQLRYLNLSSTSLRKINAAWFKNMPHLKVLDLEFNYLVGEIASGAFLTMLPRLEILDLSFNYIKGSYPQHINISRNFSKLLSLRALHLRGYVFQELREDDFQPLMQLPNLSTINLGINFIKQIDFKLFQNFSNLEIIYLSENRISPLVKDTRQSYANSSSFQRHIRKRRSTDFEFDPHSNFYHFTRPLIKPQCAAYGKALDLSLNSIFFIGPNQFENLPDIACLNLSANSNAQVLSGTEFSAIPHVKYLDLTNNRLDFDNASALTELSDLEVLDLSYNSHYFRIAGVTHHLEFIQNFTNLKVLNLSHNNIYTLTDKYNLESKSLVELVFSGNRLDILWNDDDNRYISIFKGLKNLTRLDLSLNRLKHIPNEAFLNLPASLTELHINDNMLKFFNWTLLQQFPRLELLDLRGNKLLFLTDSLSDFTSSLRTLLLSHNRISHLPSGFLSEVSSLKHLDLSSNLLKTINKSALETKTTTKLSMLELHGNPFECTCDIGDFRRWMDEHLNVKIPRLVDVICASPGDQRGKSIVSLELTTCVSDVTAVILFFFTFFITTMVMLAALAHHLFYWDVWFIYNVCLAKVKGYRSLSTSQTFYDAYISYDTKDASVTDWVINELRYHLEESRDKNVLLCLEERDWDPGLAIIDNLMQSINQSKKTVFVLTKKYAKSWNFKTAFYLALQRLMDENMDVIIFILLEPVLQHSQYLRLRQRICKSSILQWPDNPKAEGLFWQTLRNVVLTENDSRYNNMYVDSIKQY
Method in brief: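 HEK293 cells stably expressing human TLR7 or TLR8, transiently transfected with SEAP reporter plasmid; medium replaced, SIMRA compounds added, 18 h incubation. Supernatant SEAP measured by QuantiBlue; expressed as fold increase in NF-κB activity over PBS control. Tabulated data at 50 μg/mL, representative of three independent experiments.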

Splenocyte [5] = assay: Immunomodulatory activity in C57BL/6 mouse splenocytes bearing TLR7 receptor assessed as IL6 release at 100 ug/ml after 24 hrs by ELISA; assay type: functional, cell-based
Method in brief: (§1)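 C57BL/6 splenocytes in RPMI 1640 with 10% FBS, penicillin/streptomycin, 2 mM L-glutamine, plated at 5 × 10^6 cells/mL; compounds in PBS added, 37 °C for 24 h. Supernatant IL-12 and IL-6 by ELISA; representative of three independent experiments.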

PBMC [6] = assay: Immunomodulatory activity in human PBMC assessed as induction of IFN-alpha at 100 ug/ml after 24 hrs
Homo sapiens = organism: Homo sapiens; assay: Ratio of human TLR7 activity to human TLR8 activity
Method in brief: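 TLR7/TLR8 ratio computed from fold NF-κB (SEAP reporter) activation in HEK293 cells stably expressing human TLR7 versus TLR8, compounds at 50 μg/mL, 18 h exposure; representative of three independent experiments.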

Splenocyte [7] = assay: Immunomodulatory activity in C57BL/6 mouse splenocytes bearing TLR7 receptor assessed as IL12 release at 100 ug/ml after 24 hrs by ELISA; assay type: functional, cell-based; method in brief: as §1

Chain of Toll-like receptor 3 (Homo sapiens) (O15455 whole entry): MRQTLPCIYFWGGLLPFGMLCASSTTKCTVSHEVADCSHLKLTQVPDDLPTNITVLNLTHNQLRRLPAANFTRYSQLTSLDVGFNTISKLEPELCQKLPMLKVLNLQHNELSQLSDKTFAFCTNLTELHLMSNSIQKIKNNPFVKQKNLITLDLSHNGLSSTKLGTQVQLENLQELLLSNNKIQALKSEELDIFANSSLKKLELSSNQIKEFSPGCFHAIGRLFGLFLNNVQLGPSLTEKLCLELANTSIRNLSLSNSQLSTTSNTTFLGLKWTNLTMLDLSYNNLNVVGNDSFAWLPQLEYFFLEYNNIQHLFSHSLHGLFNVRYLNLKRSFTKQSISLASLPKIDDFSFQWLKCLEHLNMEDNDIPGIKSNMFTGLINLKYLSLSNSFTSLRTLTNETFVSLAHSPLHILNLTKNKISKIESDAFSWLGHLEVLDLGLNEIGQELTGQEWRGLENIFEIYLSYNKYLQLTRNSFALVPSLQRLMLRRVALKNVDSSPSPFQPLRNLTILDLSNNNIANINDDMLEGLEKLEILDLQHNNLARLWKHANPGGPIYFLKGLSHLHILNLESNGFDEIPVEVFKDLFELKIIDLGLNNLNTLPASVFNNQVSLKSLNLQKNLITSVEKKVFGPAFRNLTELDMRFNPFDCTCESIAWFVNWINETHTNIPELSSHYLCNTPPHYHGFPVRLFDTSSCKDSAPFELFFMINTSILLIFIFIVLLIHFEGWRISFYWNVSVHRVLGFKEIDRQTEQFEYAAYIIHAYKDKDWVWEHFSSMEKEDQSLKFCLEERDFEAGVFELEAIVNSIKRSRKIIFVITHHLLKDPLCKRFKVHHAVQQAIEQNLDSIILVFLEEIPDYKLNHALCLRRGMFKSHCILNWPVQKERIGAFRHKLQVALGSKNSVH

With `Nc1ccn([C@@H]2O[C@H](COP(=O)(S)O[C@H]3[C@@H](O)[C@H](n4ccc5c(=O)[nH]c(N)nc54)O[C@@H]3COP(=O)(S)O[C@H]3[C@@H](O)[C@H](n4cnc5c(N)ncnc54)O[C@@H]3COP(=O)(S)O[C@H]3[C@@H](O)[C@H](n4cnc5c(N)ncnc54)O[C@@H]3COP(=O)(S)O[C@H]3[C@@H](O)[C@H](n4ccc5c(=O)[nH]c(N)nc54)O[C@@H]3COP(=O)(S)O[C@H]3[C@@H](O)[C@H](n4ccc(=O)[nH]c4=O)O[C@@H]3COP(=O)(S)O[C@H]3[C@@H](O)[C@H](n4ccc(=O)[nH]c4=O)O[C@@H]3COP(=O)(S)O[C@H]3[C@@H](O)[C@H](n4cnc5c(N)ncnc54)O[C@@H]3COP(=O)(S)O[C@H]3[C@@H](O)[C@H](n4cnc5c(N)ncnc54)O[C@@H]3CO)[C@@H](OP(=O)(S)OC[C@H]3O[C@@H](n4ccc(=O)[nH]c4=O)[C@H](O)[C@@H]3OP(=O)(S)OC[C@H]3O[C@@H](n4ccc(=O)[nH]c4=O)[C@H](O)[C@@H]3OP(=O)(S)OCC(O)COP(=O)(S)O[C@H]3[C@@H](O)[C@H](n4ccc(=O)[nH]c4=O)O[C@@H]3COP(=O)(S)O[C@H]3[C@@H](O)[C@H](n4ccc(=O)[nH]c4=O)O[C@@H]3COP(=O)(S)O[C@H]3[C@@H](O)[C@H](n4ccc(N)nc4=O)O[C@@H]3COP(=O)(S)O[C@H]3[C@@H](O)[C@H](n4ccc5c(=O)[nH]c(N)nc54)O[C@@H]3COP(=O)(S)O[C@H]3[C@@H](O)[C@H](n4cnc5c(N)ncnc54)O[C@@H]3COP(=O)(S)O[C@H]3[C@@H](O)[C@H](n4cnc5c(N)ncnc54)O[C@@H]3COP(=O)(S)O[C@H]3[C@@H](O)[C@H](n4ccc5c(=O)[nH]c(N)nc54)O[C@@H]3COP(=O)(S)O[C@H]3[C@@H](O)[C@H](n4ccc(=O)[nH]c4=O)O[C@@H]3COP(=O)(S)O[C@H]3[C@@H](O)[C@H](n4ccc(=O)[nH]c4=O)O[C@@H]3COP(=O)(S)O[C@H]3[C@@H](O)[C@H](n4cnc5c(N)ncnc54)O[C@@H]3COP(=O)(S)O[C@H]3[C@@H](O)[C@H](n4cnc5c(N)ncnc54)O[C@@H]3CO)[C@H]2O)c(=O)n1` (stereo partly drawn) as the compound, how does the Activity (PBMC [1]) read?
Its Activity is 401 pg/mL.

What about the remaining at 10 min [2] of the same compound?
The remaining at 10 min was 83%.

What about the Activity [3] of the same compound?
Its Activity is “inactive”.

And the fold change (FC) [4]?
The fold change (FC) was 1.6.

What about the Activity (Splenocyte [5]) of the same compound?
Its Activity is “Active”.

What about the IFN-alpha (PBMC [6]) of the same compound?
Its IFN-alpha is 95.5 pg/mL.

What about the Ratio (Homo sapiens) of the same compound?
Its Ratio is 15.6.

And the Activity (Splenocyte [7])?
The Activity was “Active”.
